Eleven compounds from ChEMBL document CHEMBL1142504, “Influence of 6- or 8-substitution on the antiviral activity of 3-arylalkylthiomethylimidazo[1,2-a]pyridine against human cytomegalovirus (CMV) and varicella-zoster virus (VZV): part II” (Bioorg Med Chem, 2008) can be followed below.

Values after ≈ are worked out from the molar mass of the structure shown.

Data set [1] can be described thus: Cytotoxicity against HEL cells assessed as reduction of growth after 3 days. The data set is classed as cell-based. The settings on record: human. Put shortly:
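HEL cell suspensions were added to wells holding varying concentrations of test compound. Plates were incubated 3 days at 37 °C in a humidified CO2 incubator, and viable cells were counted with a Coulter Counter. CC50 is the concentration that reduced viable cell number by 50%.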

Data set [2] concerns Human alphaherpesvirus 3. The data set is described as follows: Antiviral activity against thymidine kinase expressing Varicella-Zoster virus Oka in HEL cells assessed as inhibition of viral cytopathicity. The data set is classed as functional, organism-based. The settings on record: Human alphaherpesvirus 3, Oka. Put shortly: (§1)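 VZV input was 20 PFU per HEL cell culture. Cultures were incubated with test compound for 5 days at 37 °C under 5% CO2, then fixed and stained. Viral plaque formation was counted against the untreated control to give the EC50.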
For orientation: Protection from cytopathic effect is a common read-out in antiviral testing.

Data set [3] concerns Human betaherpesvirus 5. The data set is described as follows: Antiviral activity against human cytomegalovirus Davis in HEL cells assessed as inhibition of viral cytopathicity. Type of data set: functional, organism-based. The settings on record: Human betaherpesvirus 5, Davis. In short, it runs like this: (§2)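 Confluent HEL cell cultures were inoculated with 100 PFU of HCMV. After 2 h adsorption, residual virus was removed and cells were incubated with varying concentrations of test compound. Viral cytopathicity was scored when it reached completion in the untreated virus-infected controls, and the EC50 was taken from this read-out.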

Data set [4] can be described thus: Cytotoxicity against HEL cells assessed as morphological alteration after 3 days. The data set is classed as cell-based. The following applies: human. Put shortly:
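HEL cell cultures were examined by microscope. Cytotoxicity was recorded as the minimum cytotoxic concentration (MCC), meaning the lowest compound concentration that caused a detectable alteration of cell morphology.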

The subject of data set [5] is Human betaherpesvirus 5. The data set is described as follows: Antiviral activity against human cytomegalovirus AD169 in HEL cells assessed as inhibition of viral cytopathicity. Type of data set: functional, organism-based. The following applies: Human betaherpesvirus 5, AD169, HEL. In short, it runs like this: as §2
The subject of data set [6] is Human alphaherpesvirus 3. Description: Antiviral activity against thymidine kinase deficient Varicella-Zoster virus 07/1 in HEL cells assessed as inhibition of viral cytopathicity. The data set is classed as functional, organism-based. The settings on record: Human alphaherpesvirus 3, HEL. Put shortly:
as §1

What is called CC50 is the concentration giving 50% cytotoxicity. In general, EC50 refers to the concentration needed to bring the measured effect to its halfway point. In the case of `Cc1cc(N2CCCC2)c2ncc(CSCCc3ccccc3)n2c1`, in data set [1], the CC50 at 72 h is over 100 µg/mL. The EC50 is 35.7 µg/mL (≈ 102 µM) in the data set with Human alphaherpesvirus 3 [2], 20 µg/mL (≈ 56.9 µM) with Human betaherpesvirus 5 [3], over 20 µg/mL in the data set with Human betaherpesvirus 5 [5] and over 20 µg/mL in the data set on Human alphaherpesvirus 3 [6]. Besides, the MCC at 72 h in data set [4] was over 100 µg/mL.
With `Cc1cc(-n2ccnc2)c2ncc(CSCCc3ccccc3)n2c1`, the CC50 at 72 h in data set [1] was found to be 10 µg/mL (≈ 28.7 µM). The 50% effective concentration (EC50) in the data set on Human alphaherpesvirus 3 [2] was over 4 µg/mL; with Human betaherpesvirus 5 [3], 2.3 µg/mL (≈ 6.6 µM); with Human betaherpesvirus 5 [5], 3.1 µg/mL (≈ 8.9 µM); in the data set on Human alphaherpesvirus 3 [6] it was over 4 µg/mL. Moreover, the MCC at 72 h in data set [4] is 20 µg/mL.
As to `Cc1cc(-n2cccc2)c2ncc(CSCc3ccccc3)n2c1`, the cytotoxic concentration (CC50) at 72 h in data set [1] was 15 µg/mL (≈ 45 µM). Further, the EC50 in the data set on Human alphaherpesvirus 3 [2] worked out at 2.2 µg/mL (≈ 6.6 µM); in the data set with Human betaherpesvirus 5 [3], 2.9 µg/mL (≈ 8.7 µM); in the data set on Human betaherpesvirus 5 [5], 6.3 µg/mL (≈ 18.9 µM); in the data set on Human alphaherpesvirus 3 [6], 1.8 µg/mL (≈ 5.4 µM). For the same compound, the MCC at 72 h in data set [4] was 100 µg/mL.
Consider `Cc1cc(-n2ccc3cccnc32)c2ncc(CSCCc3ccccc3)n2c1`, for which the CC50 at 72 h in data set [1] is over 100 µg/mL. Besides, the EC50 was found to be 6.6 µg/mL (≈ 16.6 µM) in the data set on Human alphaherpesvirus 3 [2], 1.8 µg/mL (≈ 4.52 µM) in the data set with Human betaherpesvirus 5 [3], 4 µg/mL (≈ 10 µM) with Human betaherpesvirus 5 [5] and 14 µg/mL (≈ 35.1 µM) in the data set with Human alphaherpesvirus 3 [6]. Also, the MCC at 72 h in data set [4] turned out to be 100 µg/mL.
For `Cc1cc(C#N)c2ncc(CSCCc3ccccc3)n2c1`, in data set [1], the half-maximal cytotoxic concentration (CC50) at 72 h is over 100 µg/mL. Also, the EC50 was 16.4 µg/mL (≈ 53.3 µM) with Human alphaherpesvirus 3 [2], 2 µg/mL (≈ 6.51 µM) with Human betaherpesvirus 5 [3], 2.2 µg/mL (≈ 7.16 µM) in the data set on Human betaherpesvirus 5 [5] and over 4 µg/mL with Human alphaherpesvirus 3 [6]. The MCC at 72 h in data set [4] is at least 20 µg/mL.
On to `Cc1cc(-n2cccc2)c2ncc(CSCCc3ccccc3)n2c1`, for which the cytotoxic concentration (CC50) at 72 h in data set [1] was found to be 26 µg/mL (≈ 74.8 µM). The concentration giving a half-maximal response (EC50) is over 20 µg/mL in the data set with Human alphaherpesvirus 3 [2], 1.8 µg/mL (≈ 5.18 µM) in the data set with Human betaherpesvirus 5 [3], 1.8 µg/mL (≈ 5.18 µM) in the data set on Human betaherpesvirus 5 [5] and over 20 µg/mL in the data set with Human alphaherpesvirus 3 [6]. Moreover, the MCC at 72 h in data set [4] came to 100 µg/mL.
Turning to `Cc1cc(Sc2ccc(Cl)cc2)c2ncc(CSCCc3ccccc3)n2c1`, the cytotoxic concentration (CC50) at 72 h in data set [1] turned out to be 100 µg/mL (≈ 235 µM). In addition, the EC50 with Human alphaherpesvirus 3 [2], in the data set with Human betaherpesvirus 5 [3], in the data set on Human betaherpesvirus 5 [5] and in the data set on Human alphaherpesvirus 3 [6] was over 0.8 µg/mL in each case. Also, in data set [4], the MCC at 72 h is 4 µg/mL.
Consider `Cc1cc(Sc2ccc(O)cc2)c2ncc(CSCCc3ccccc3)n2c1`, for which the CC50 at 72 h in data set [1] came to 79 µg/mL (≈ 194 µM). Further, the EC50 was 58 µg/mL (≈ 143 µM) in the data set on Human alphaherpesvirus 3 [2], 0.8 µg/mL (≈ 1.97 µM) in the data set with Human betaherpesvirus 5 [3], over 0.8 µg/mL with Human betaherpesvirus 5 [5] and 2.9 µg/mL (≈ 7.13 µM) in the data set on Human alphaherpesvirus 3 [6]. Further, the MCC at 72 h in data set [4] was over 100 µg/mL.
For the compound `Cc1cc(N2CCCC2)c2ncc(CSCc3ccccc3)n2c1`, the CC50 at 72 h in data set [1] was 52 µg/mL (≈ 154 µM). Besides, the EC50 was 17.7 µg/mL (≈ 52.4 µM) in the data set on Human alphaherpesvirus 3 [2], 5.2 µg/mL (≈ 15.4 µM) in the data set with Human betaherpesvirus 5 [3], 10 µg/mL (≈ 29.6 µM) in the data set with Human betaherpesvirus 5 [5] and over 4 µg/mL in the data set on Human alphaherpesvirus 3 [6]. Further, the MCC at 72 h in data set [4] is at least 20 µg/mL.
As to `Cc1cc(N2CCCC2=O)c2ncc(CSCCc3ccccc3)n2c1`, the CC50 at 72 h in data set [1] was 25 µg/mL (≈ 68.4 µM). In addition, the 50% effective concentration (EC50) in the data set with Human alphaherpesvirus 3 [2], with Human betaherpesvirus 5 [3], in the data set with Human betaherpesvirus 5 [5] and in the data set with Human alphaherpesvirus 3 [6] was over 4 µg/mL in each case. In addition, the MCC at 72 h in data set [4] came out at 20 µg/mL.
On to `Cc1cc(-n2ccc3ccccc32)c2ncc(CSCCc3ccccc3)n2c1`, for which the CC50 at 72 h in data set [1] is over 100 µg/mL. Further, the EC50 with Human alphaherpesvirus 3 [2] is over 20 µg/mL; in the data set on Human betaherpesvirus 5 [3], 10.5 µg/mL (≈ 26.4 µM); in the data set with Human betaherpesvirus 5 [5], 20 µg/mL (≈ 50.3 µM); in the data set on Human alphaherpesvirus 3 [6], over 20 µg/mL. In addition, the MCC at 72 h in data set [4] came to 100 µg/mL.
